From PubChem BioAssay
The list is not random: actives were taken first. Their share in the collection is about 5.8%.
Cav32 inh = Cav3.2 calcium influx blockers – cell-based, Fluo-4 calcium fluorescence, FDSS, MLSMR library, primary screen | Voltage-dependent T-type calcium channel subunit alpha-1H (Homo sapiens), O95180 | Cav3.2-expressing cells; stronger effect = lower value | hit rate 4% among 100,000 | B-score at 10 µM | AID 449739, 2010;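 active means single-dose well whose peak fluorescence ratio is a statistical outlier from its plate by either plate-standardised score or position-corrected B-score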
PLK1 inh = human PLK1 kinase inhibitors, primary screen, biochemical, TR-FRET; Serine/threonine-protein kinase PLK1 (Homo sapiens), P53350; recombinant PLK1 kinase, TR-FRET peptide phosphorylation; inhibition, % at 10 µM; hit rate 0.53% among 97,000;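 active means inhibition of 50% or more in the single-concentration screen; inactive means inhibition below 50%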;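 further: 0% = DMSO max control and 100% = H-89 dihydrochloride min control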
HIV Rev-RRE inh = HIV-1 Rev-RRE binding inhibitors, primary screen, biochemical, FRET, protein-RNA interaction; Rev peptide-RRE RNA binding; inhibition, % at 8 µM; hit rate 0.79% among 97,000;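 active means inhibition above the screen-wide mean plus 3 SD, cut at about 35% in these data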;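 further: 0% = median DMSO wells and 100% = median Neomycin B control wells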
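System: Cy5-labelled duplex RRE RNA binding fluorescein-labelled HIV Rev peptide; Signal: fluorescein-to-Cy5 FRET, 480 nm excitation; Also added: labelled Rev peptide; Compound: one concentration, 8 µM nominal; Buffer or medium: HEPES pH 7.5 salt buffer with EDTA; Read-out: % inhibition of FRET ratio versus controls; Schedule: 5 min preincubation and 15 min binding, 25 °C.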
PTK2B oligo ant = antagonists of Pyk2 self-association, primary screen, Q293 cells, FERM NanoBiT luminescence, HTS. stronger effect = lower value. z-score (the deposit names both 25 µM and 10 µM). hit rate 0.83% among 99,000. AID 1347419, 2020;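 active means Z-score of -3 or lower, scaled per plate to the spread of control and sample wells; inactive means z-score above -3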;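 further: negative z-score means lost luminescence so less FERM oligomerization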
FAK inh = FAK kinase inhibitors, primary screen, biochemical; inhibition, %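 (tested at 7 µM)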; biochemical FAK kinase activity assay; hit rate 0.84% among 97,000; in the data active means inhibition above about 19%;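 further: 0% = DMSO and 100% = reference compound high control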
PLK1 PBD inh = Plk1 polo box domain binding inhibitors, primary screen, biochemical, fluorescence polarization | inhibition, %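 (tested at about 20 µM)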 | hit rate 0.13% among 97,000 | AID 693, 2007 | Plk1 PBD phosphopeptide binding | Serine/threonine-protein kinase PLK1 (Homo sapiens), P53350; in the data active means inhibition above about 34%, passing the limit was not always enough
* hit, by the source's call; · = not tested or not shown; [ ] = another dose, or the depositor's remark.

SMILES	Cav32 inh	PLK1 inh	HIV Rev-RRE inh	PTK2B oligo ant	FAK inh	PLK1 PBD inh
CC(C)c1nc(N2CCOCC2)c(C#N)c2c1CCCC2	-5*	-14	16	-0.43	1	17
Cn1c(=O)c(C(=O)CN2CCCc3ccccc32)c(N)n(Cc2ccccc2)c1=O	-4.1*	·	·	0.92	·	·
CC(C)Cn1c(C(C)C)nc([N+](=O)[O-])c1S(=O)(=O)c1ccc(F)cc1	-3.2	-16	4	-0.66	-3	14
Cc1noc(C)c1C(=O)OCC(=O)NCCC1=CCCCC1	-0.14	-9	4	-0.16	7	-9
Fc1cccc(Cl)c1CSc1nnc(COc2cccc3cccnc23)o1	-2.8	-11	8	0.53	0	17
CCOCCCNC(=O)C(NC(=O)c1cnccn1)c1ccc(C)cc1 (stereo unspecified)	-1.7	-6	-4	-0.05	1	-14
O=C(NCc1ccc(Cl)cc1)C(=O)NCC1OCCN1S(=O)(=O)c1cccs1 (stereo unspecified)	-6*	·	·	·	·	·
COc1ccc(-n2c(SCC(=O)Nc3nccs3)nnc2-c2ccoc2C)cc1	-1.5	5	-6	1.9	3	-1
CCn1c(COc2cccc3ccccc23)nnc1SCC(=O)OC1CCCCC1	-5.6*	-15	3	3.7	1	14
C1=C(c2ccc(-c3ccccc3)cc2)Nc2ncnn2C1c1ccco1 (stereo unspecified)	·	2	118*[fluorescence artefact?]	-1.6	1	-42
CCCCCCC(=O)N1CCC(c2nc3c(nnn3Cc3ccccc3Cl)c(=O)[nH]2)CC1	-2.2	-3	4	-1.2	3	9
NC(=O)c1cnn2c(C(F)(F)F)cc(-c3ccc(F)cc3)nc12	0.37	-14	4	-0.15	-1	-10
CC(OC(=O)C1CCN(S(=O)(=O)c2ccc(Cl)cc2)CC1)C(=O)N1CCc2ccccc21 (stereo unspecified)	-4.7*	-9	15	0.1	-2	8
CC(=Nc1cccc(O)c1)c1sc2ccccc2c1O	-1.3	-8	48*	-0.27	3	-121
CCn1c(SCC(=O)NCc2ccccc2)nnc1-c1c[nH]c2ccccc12	0.39	-9	-3	0.56	1	3
O=C1c2ccccc2NC(c2ccc(Cl)cc2Cl)N1O (stereo unspecified)	-0.086	-6	0	-0.31	2	26
C/C=C(\C)C(=O)Nc1cccc(C2=NOC3(C2)C[C@H](C(N)=O)N(C(=O)CC#N)C3)c1 (stereo partly specified)	0.1	·	·	·	·	·
O=C1CCSc2ccc(Cl)cc2N1Cc1cccc(Cl)c1	-3.4	-9	11	-0.97	5	17
CNC(=O)CSc1nnnn1-c1cc(C)ccc1C	0.04	-12	2	-0.5	0	8
O=C(Nc1nc(-c2ccccc2)c(-c2ccccc2)o1)c1ccc(F)cc1	-5.8*	1	10	1.1	-3	-15
COC(=O)C1=C(C)NC(C)=C(C(=O)OCCN(C)Cc2ccccc2)C1c1cccc([N+](=O)[O-])c1 (stereo unspecified)	-4.1*	·	·	·	·	·
Cc1ccc(C(=O)NCCn2cc(SCC(=O)Nc3nnc(C)s3)c3ccccc32)cc1	-1.5	62*	9	·	3	7
O=C(O)CCCN1C(=O)/C(=C/c2ccc(-c3nc4ccccc4s3)o2)SC1=S	·	-16	71*	1.9	7	-26
CCOC(=O)Nc1sc(C)nc1-c1ccccc1	-0.098	-13	-1	0.91	-7	-5
COc1ccc(/C=C/C(=O)NC(=S)NNC(=O)Cc2cccs2)cc1OC	-0.95	-19	7	0.2	-1	-18
SMILES	Cav32 inh	PLK1 inh	HIV Rev-RRE inh	PTK2B oligo ant	FAK inh	PLK1 PBD inh
Cc1ccc(-n2c(SCC(=O)Nc3cc(C)on3)nc3c([nH]c4ccccc43)c2=O)cc1	·	-13	7	·	6	-12
O=C(O)CCCNC(=O)c1cccc(C(=O)NCCCC(=O)O)n1	·	·	·	0.47	·	·
COc1ccc2ccccc2c1/C=N/O	0.54	-8	5	0.53	-3	19
CCOC(=O)Cc1csc(NC(=O)c2ccc(Cl)nc2)n1	0.13	-10	41*	0.17	7	-6
NC(=O)c1cc(Cc2ccccc2)sc1NC(=O)c1ccco1	0.8	·	·	-3.1*	·	·
O=C(Cn1c(=O)n(CCCC(=O)NC2CCCC2)c(=O)c2ccccc21)NCCC1=CCCCC1	·	·	·	0.18	·	·
O=C(O)CSc1nnc(-c2ccncc2)n1C1CCCCC1	0.67	-22	1	0.42	4	-6
CCN(CC)S(=O)(=O)c1ccc(NCc2ccccc2)nc1	0.2	-12	5	0.46	4	-15
Cn1cc(C(=O)c2ccc(Cl)cc2Cl)cc1C(=O)N/N=C(\N)COc1ccc(F)cc1	-6.1*	2	11	-0.82	0	1
CN(CC(=O)Nc1ccc(C#N)cc1)Cc1ccc(Cl)c(Cl)c1	-6.6*	-4	15	1.5	-4	-5
CCOC(=O)NC(=O)CSc1nnc(C)s1	0.36	-7	10	0.51	0	-18
C[C@@H](O)[C@H]1C(=O)N2C(C(=O)O)=C(S[C@@H]3CN[C@H](C(=O)N(C)C)C3)[C@H](C)[C@H]12	0.2	·	·	·	·	·
COC(=O)c1ccc(-c2nc(O)c3cnccn23)cc1	0.32	-9	4	0.37	0	2
NC(=O)C1CCN(C(c2ccccc2)c2nnnn2C2CCCC2)CC1 (stereo unspecified)	0.5	-14	1	-0.43	0	-4
O=S(=O)(c1ccc2c(c1)OCCO2)N1CCC(c2nc3ccccc3[nH]2)CC1	0.87	-5	-1	-1.9	-1	7
COc1ccc(S(=O)(=O)N2CCCN(S(=O)(=O)c3ccc(OC)cc3C)CC2)c(C)c1	0.072	·	·	-1.5	·	·
COc1ccc(CNC(=O)C2CCCN(S(=O)(=O)c3cc(C)ccc3OC)C2)cc1 (stereo unspecified)	-3.3*	-22	5	0.49	2	4
Cc1ccc(CNC(=O)C(=O)NCC2OCCN2S(=O)(=O)c2ccc3c(c2)OCCO3)cc1 (stereo unspecified)	-4.5*	·	·	·	·	·
